Experimental data as given in the M2OR odorant receptor database.

target: T1, UniProt Q8VGY6; settings: stereoisomer not certain
T1 sequence (whole entry): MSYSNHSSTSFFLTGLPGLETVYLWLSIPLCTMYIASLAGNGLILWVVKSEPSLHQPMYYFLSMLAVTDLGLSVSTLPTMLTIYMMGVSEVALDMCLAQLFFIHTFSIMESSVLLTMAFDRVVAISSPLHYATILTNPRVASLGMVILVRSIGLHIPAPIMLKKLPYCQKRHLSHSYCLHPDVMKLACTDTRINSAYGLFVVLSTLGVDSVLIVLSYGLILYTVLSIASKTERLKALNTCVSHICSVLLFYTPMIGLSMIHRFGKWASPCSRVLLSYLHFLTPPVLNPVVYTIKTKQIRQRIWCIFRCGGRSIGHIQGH
How it was run: (§1)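 Values were gathered from published papers (main text and supplementary material), with extra details requested from the original authors when needed, and checked for typos and inconsistencies. Each receptor–molecule pair is called responsive (active) if the original authors judged the measured signal statistically different from baseline, and non-responsive (inactive) otherwise. Assay methods varied by source, often transient mammalian cell-line luciferase assays. Recorded details include cell line, G-protein, co-transfected protein and tags.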

| SMILES | odorant receptor agonist call |
| --- | --- |
| CCCCCCCCC(=O)O | inactive |
| CCCCCCCO | inactive |
| c1ccccc1 | inactive |
| CCCCCOC(=O)CCCCC | inactive |
| CCCCCC1=C(C)CCC1=O | inactive |
| CC(C)=CCCC(C)=CCO | inactive |
| O=C(c1ccccc1)c1ccccc1 | inactive |
| CC(=O)Oc1ccccc1 | inactive |
| COc1cc(C(=O)O)ccc1O | active |
| CC12CCC(CC1=O)C2(C)C (centres undefined) | inactive |
| CCCCCCCCCC(=O)[O-].[H+] | inactive |
| CCCCCCC(C)=O | inactive |
| C=CCOC(=O)CCCCCC | inactive |
| CCCCC(=O)CC | inactive |
| CCCC(=O)C(C)=O | inactive |
| CCCCCCCCCCO | inactive |
| O=C1CCOc2ccccc21 | inactive |
| CC(C)=CCCC(C)CCO (centres undefined) | inactive |

| SMILES | odorant receptor agonist call |
| --- | --- |
| CCCCC(=O)O | inactive |
| CCCCCCCCS | inactive |
| CCC(=O)O | inactive |
| CC(=O)OCC=C(C)C | inactive |
| CCCCC(C)=O | inactive |
| CCCCCC(=O)CC | inactive |
| CCC(=O)C(=O)CC | inactive |
| O=C1Cc2ccccc2O1 | inactive |
| CCOC(=O)C(C)C | inactive |
| CCCCCCO | inactive |
| CCCCCC=O | inactive |
| CCCCCCCCCS | inactive |
| CCCCCCCCO | inactive |
| CC(=O)OCc1ccccc1 | inactive |
| CCCCOC=O | inactive |
| CCCCCCCCCO | inactive |
| CCCCCCOC(C)=O | inactive |
| CCCCCCCC(C)=O | inactive |

target: T2, UniProt Q8VGZ2; settings: stereoisomer not certain
T2 sequence (whole entry): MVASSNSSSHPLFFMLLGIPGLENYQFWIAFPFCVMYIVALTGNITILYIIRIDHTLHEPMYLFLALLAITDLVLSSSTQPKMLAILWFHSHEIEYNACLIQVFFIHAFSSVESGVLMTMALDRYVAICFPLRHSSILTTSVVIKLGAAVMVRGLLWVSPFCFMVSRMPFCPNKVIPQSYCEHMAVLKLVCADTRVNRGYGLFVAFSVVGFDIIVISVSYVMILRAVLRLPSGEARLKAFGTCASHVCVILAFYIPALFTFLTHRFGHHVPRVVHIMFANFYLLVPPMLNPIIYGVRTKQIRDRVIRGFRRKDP
How it was run: as §1

| SMILES | odorant receptor agonist call |
| --- | --- |
| CCCCCCCCC(=O)O | active |
| CCCCCCCO | inactive |
| c1ccccc1 | inactive |
| CCCCCOC(=O)CCCCC | inactive |
| CCCCCC1=C(C)CCC1=O | inactive |
| CC(C)=CCCC(C)=CCO | inactive |
| O=C(c1ccccc1)c1ccccc1 | inactive |
| CC(=O)Oc1ccccc1 | inactive |
| COc1cc(C(=O)O)ccc1O | inactive |
| CC12CCC(CC1=O)C2(C)C (centres undefined) | inactive |
| CCCCCCCCCC(=O)[O-].[H+] | active |
| CCCCCCC(C)=O | inactive |
| C=CCOC(=O)CCCCCC | inactive |
| CCCCC(=O)CC | inactive |
| CCCC(=O)C(C)=O | inactive |
| CCCCCCCCCCO | inactive |
| O=C1CCOc2ccccc21 | inactive |
| CC(C)=CCCC(C)CCO (centres undefined) | inactive |

| SMILES | odorant receptor agonist call |
| --- | --- |
| CCCCC(=O)O | inactive |
| CCCCCCCCS | inactive |
| CCC(=O)O | inactive |
| CC(=O)OCC=C(C)C | inactive |
| CCCCC(C)=O | inactive |
| CCCCCC(=O)CC | inactive |
| CCC(=O)C(=O)CC | inactive |
| O=C1Cc2ccccc2O1 | inactive |
| CCOC(=O)C(C)C | inactive |
| CCCCCCO | inactive |
| CCCCCC=O | inactive |
| CCCCCCCCCS | inactive |
| CCCCCCCCO | inactive |
| CC(=O)OCc1ccccc1 | inactive |
| CCCCOC=O | inactive |
| CCCCCCCCCO | inactive |
| CCCCCCOC(C)=O | inactive |
| CCCCCCCC(C)=O | inactive |

target: T3, UniProt Q8VGZ7; settings: stereoisomer not certain
T3 sequence (whole entry): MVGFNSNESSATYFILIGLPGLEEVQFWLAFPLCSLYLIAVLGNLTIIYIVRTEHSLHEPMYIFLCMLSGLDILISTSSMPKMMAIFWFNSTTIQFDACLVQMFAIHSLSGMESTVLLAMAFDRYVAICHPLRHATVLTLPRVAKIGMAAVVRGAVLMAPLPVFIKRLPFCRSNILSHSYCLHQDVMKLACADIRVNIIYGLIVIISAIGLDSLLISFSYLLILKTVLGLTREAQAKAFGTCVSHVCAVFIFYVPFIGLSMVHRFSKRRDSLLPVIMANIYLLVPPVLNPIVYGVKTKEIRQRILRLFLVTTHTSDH
How it was run: as §1

| SMILES | odorant receptor agonist call |
| --- | --- |
| CCCCCCCCC(=O)O | active |
| CCCCCCCO | inactive |
| c1ccccc1 | inactive |
| CCCCCOC(=O)CCCCC | inactive |
| CCCCCC1=C(C)CCC1=O | inactive |
| CC(C)=CCCC(C)=CCO | inactive |
| O=C(c1ccccc1)c1ccccc1 | inactive |
| CC(=O)Oc1ccccc1 | inactive |
| COc1cc(C(=O)O)ccc1O | inactive |
| CC12CCC(CC1=O)C2(C)C (centres undefined) | inactive |
| CCCCCCCCCC(=O)[O-].[H+] | inactive |
| CCCCCCC(C)=O | inactive |
| C=CCOC(=O)CCCCCC | inactive |
| CCCCC(=O)CC | inactive |
| CCCC(=O)C(C)=O | inactive |
| CCCCCCCCCCO | inactive |
| O=C1CCOc2ccccc21 | inactive |
| CC(C)=CCCC(C)CCO (centres undefined) | inactive |

| SMILES | odorant receptor agonist call |
| --- | --- |
| CCCCC(=O)O | inactive |
| CCCCCCCCS | inactive |
| CCC(=O)O | inactive |
| CC(=O)OCC=C(C)C | inactive |
| CCCCC(C)=O | inactive |
| CCCCCC(=O)CC | inactive |
| CCC(=O)C(=O)CC | inactive |
| O=C1Cc2ccccc2O1 | inactive |
| CCOC(=O)C(C)C | inactive |
| CCCCCCO | inactive |
| CCCCCC=O | inactive |
| CCCCCCCCCS | inactive |
| CCCCCCCCO | inactive |
| CC(=O)OCc1ccccc1 | inactive |
| CCCCOC=O | inactive |
| CCCCCCCCCO | inactive |
| CCCCCCOC(C)=O | inactive |
| CCCCCCCC(C)=O | inactive |

target: T4, UniProt Q8VH10; settings: stereoisomer not certain
T4 sequence (whole entry): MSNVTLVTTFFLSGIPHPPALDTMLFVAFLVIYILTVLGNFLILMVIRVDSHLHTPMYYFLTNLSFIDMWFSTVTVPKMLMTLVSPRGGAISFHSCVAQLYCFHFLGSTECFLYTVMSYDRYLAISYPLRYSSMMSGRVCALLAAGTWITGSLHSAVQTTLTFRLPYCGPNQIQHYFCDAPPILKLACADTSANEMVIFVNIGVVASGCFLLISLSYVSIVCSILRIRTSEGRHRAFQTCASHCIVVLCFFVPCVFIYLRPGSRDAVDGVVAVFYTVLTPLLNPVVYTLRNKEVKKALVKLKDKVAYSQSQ
How it was run: as §1

| SMILES | odorant receptor agonist call |
| --- | --- |
| CCCCCCCCC(=O)O | inactive |
| CCCCCCCO | inactive |
| c1ccccc1 | inactive |
| CCCCCOC(=O)CCCCC | inactive |
| CCCCCC1=C(C)CCC1=O | inactive |
| CC(C)=CCCC(C)=CCO | inactive |
| O=C(c1ccccc1)c1ccccc1 | inactive |
| CC(=O)Oc1ccccc1 | active |
| COc1cc(C(=O)O)ccc1O | inactive |
| CC12CCC(CC1=O)C2(C)C (centres undefined) | inactive |
| CCCCCCCCCC(=O)[O-].[H+] | inactive |
| CCCCCCC(C)=O | inactive |
| C=CCOC(=O)CCCCCC | inactive |
| CCCCC(=O)CC | inactive |
| CCCC(=O)C(C)=O | inactive |
| CCCCCCCCCCO | inactive |
| O=C1CCOc2ccccc21 | inactive |
| CC(C)=CCCC(C)CCO (centres undefined) | inactive |

| SMILES | odorant receptor agonist call |
| --- | --- |
| CCCCC(=O)O | inactive |
| CCCCCCCCS | inactive |
| CCC(=O)O | inactive |
| CC(=O)OCC=C(C)C | inactive |
| CCCCC(C)=O | inactive |
| CCCCCC(=O)CC | inactive |
| CCC(=O)C(=O)CC | inactive |
| O=C1Cc2ccccc2O1 | inactive |
| CCOC(=O)C(C)C | inactive |
| CCCCCCO | inactive |
| CCCCCC=O | inactive |
| CCCCCCCCCS | inactive |
| CCCCCCCCO | inactive |
| CC(=O)OCc1ccccc1 | active |
| CCCCOC=O | inactive |
| CCCCCCCCCO | inactive |
| CCCCCCOC(C)=O | inactive |
| CCCCCCCC(C)=O | inactive |
